Assay results as given in ChEMBL document CHEMBL2346551, “A new series of N2-substituted-5-(p-toluenesulfonylamino)phthalimide analogues as α-glucosidase inhibitors” (Bioorg Med Chem Lett, 2013).

Experiments:
[1] = target: Maltase-glucoamylase, intestinal (Rattus norvegicus); assay: Inhibition of rat intestinal maltase using maltose as substrate by colorimetric analysis
[2] = target: Lactase/phlorizin hydrolase (Rattus norvegicus, UniProt Q02401); assay: Inhibition of rat intestinal lactase using lactose as substrate by colorimetric analysis
[3] = Inhibition of Saccharomyces cerevisiae alpha-glucosidase using 4-nitrophenyl alpha D-glucopyranoside as substrate assessed as release of 4-nitrophenol incubated for 5 mins prior to substrate addition measured after 10 mins
Method in brief: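 Yeast α-glucosidase assayed at 37 °C with 4-nitrophenyl α-D-glucopyranoside as substrate in 10 mM sodium phosphate buffer, pH 7.28. […] Absorbance rise at 400 nm compared with a DMSO control; IC50 read graphically from percent activity versus log concentration.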

[4] = Inhibition of rat alpha-amylase using amylose as substrate by colorimetric analysis

Sequence of Lactase/phlorizin hydrolase (Q02401 868-1928 limits assumed): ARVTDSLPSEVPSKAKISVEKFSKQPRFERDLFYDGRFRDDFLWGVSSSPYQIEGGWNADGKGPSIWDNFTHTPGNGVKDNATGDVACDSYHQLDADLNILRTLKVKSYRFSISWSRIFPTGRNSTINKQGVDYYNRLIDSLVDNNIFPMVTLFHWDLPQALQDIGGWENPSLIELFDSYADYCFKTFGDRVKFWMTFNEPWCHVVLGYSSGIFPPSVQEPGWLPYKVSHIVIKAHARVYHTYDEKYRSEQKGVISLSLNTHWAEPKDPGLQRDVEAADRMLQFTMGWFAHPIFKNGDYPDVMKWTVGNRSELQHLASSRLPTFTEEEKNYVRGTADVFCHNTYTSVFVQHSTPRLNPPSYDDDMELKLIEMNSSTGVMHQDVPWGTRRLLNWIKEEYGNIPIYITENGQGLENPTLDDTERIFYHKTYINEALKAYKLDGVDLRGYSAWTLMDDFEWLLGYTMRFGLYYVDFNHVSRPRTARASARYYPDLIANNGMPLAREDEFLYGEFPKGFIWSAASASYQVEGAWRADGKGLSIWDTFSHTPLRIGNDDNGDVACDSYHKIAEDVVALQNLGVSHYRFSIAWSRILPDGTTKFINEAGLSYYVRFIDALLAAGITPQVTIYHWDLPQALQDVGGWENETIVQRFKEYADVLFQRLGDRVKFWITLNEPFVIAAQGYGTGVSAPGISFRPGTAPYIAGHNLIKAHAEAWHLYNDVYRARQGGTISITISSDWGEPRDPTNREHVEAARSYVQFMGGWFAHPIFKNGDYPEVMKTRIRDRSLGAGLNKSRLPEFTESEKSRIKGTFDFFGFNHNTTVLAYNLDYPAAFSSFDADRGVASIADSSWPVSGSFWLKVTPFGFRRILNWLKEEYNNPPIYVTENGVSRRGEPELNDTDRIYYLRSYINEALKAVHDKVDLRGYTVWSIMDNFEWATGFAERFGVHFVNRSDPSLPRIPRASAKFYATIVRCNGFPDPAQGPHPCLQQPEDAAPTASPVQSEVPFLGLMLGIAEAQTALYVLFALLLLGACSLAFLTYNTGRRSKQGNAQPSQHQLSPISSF

Compound | IC50 [1] [µM] | IC50 [2] [µM] | IC50 [3] [µM] | IC50 [4] [µM]
Cc1ccc(S(=O)(=O)Nc2ccc3c(c2)C(=O)N(CCBr)C3=O)cc1 | > 200 | > 200 | 94.2 | > 200
Cc1ccc(S(=O)(=O)Nc2ccc3c(c2)C(=O)N(CCCBr)C3=O)cc1 | – | > 200 | 88.4 | > 200
Cc1ccc(S(=O)(=O)Nc2ccc3c(c2)C(=O)N(CCCCBr)C3=O)cc1 | > 200 | > 200 | 69.7 | > 200
Cc1ccc(S(=O)(=O)Nc2ccc3c(c2)C(=O)N(Cc2ccccc2)C3=O)cc1 | > 200 | > 200 | 54.2 | > 200
Cc1ccc(S(=O)(=O)Nc2ccc3c(c2)C(=O)N(Cc2ccc(F)cc2)C3=O)cc1 | – | 172 | 42.7 | > 200
Cc1ccc(S(=O)(=O)Nc2ccc3c(c2)C(=O)N(Cc2ccccc2F)C3=O)cc1 | 195 | 180 | 40.8 | > 200
Cc1ccc(S(=O)(=O)Nc2ccc3c(c2)C(=O)N(Cc2ccc(Cl)cc2)C3=O)cc1 | 188 | 155 | 32.6 | > 200
Cc1ccc(S(=O)(=O)Nc2ccc3c(c2)C(=O)N(Cc2ccc(Cl)c(Cl)c2)C3=O)cc1 | 122 | 101 | 28.7 | > 200
Cc1ccc(S(=O)(=O)Nc2ccc3c(c2)C(=O)N(CCNc2ccccc2)C3=O)cc1 | 99.6 | 177 | 58.5 | > 200
Cc1ccc(S(=O)(=O)Nc2ccc3c(c2)C(=O)N(Cc2ccc(C#N)cc2)C3=O)cc1 | – | 199 | 66.5 | > 200
Cc1ccc(S(=O)(=O)Nc2ccc3c(c2)C(=O)N(Cc2ccc(C(N)=O)cc2)C3=O)cc1 | – | 84.1 | 60.3 | > 200
Cc1ccc(S(=O)(=O)Nc2ccc3c(c2)C(=O)N(Cc2ccc(O)c(O)c2)C3=O)cc1 | – | 164 | 72.6 | > 200
Cc1ccc(S(=O)(=O)Nc2ccc3c(c2)C(=O)N(N2CCOCC2)C3=O)cc1 | – | > 200 | 52.1 | > 200
Cc1ccc(S(=O)(=O)Nc2ccc3c(c2)C(=O)N(CCNc2ccc(O)c(O)c2)C3=O)cc1 | 28.8 | 66.6 | 44.5 | > 200
Cc1ccc(S(=O)(=O)Nc2ccc3c(c2)C(=O)N(CCOc2cccc(O)c2)C3=O)cc1 | 55.6 | 111 | 28.7 | > 200
Cc1ccc(S(=O)(=O)Nc2ccc3c(c2)C(=O)N(CCOc2ccc(O)cc2)C3=O)cc1 | 47.7 | 100 | 25.5 | > 200
Cc1ccc(S(=O)(=O)Nc2ccc3c(c2)C(=O)N(CCOc2ccccc2)C3=O)cc1 | – | 170 | 47.3 | > 200
O=C1c2ccccc2C(=O)N1CCNc1ccccc1 | 184 | > 200 | > 200 | > 200
O=C1c2ccc([N+](=O)[O-])cc2C(=O)N1CCNc1ccccc1 | 111 | > 200 | 68.9 | > 200
Nc1ccc2c(c1)C(=O)N(CCNc1ccccc1)C2=O | 144 | > 200 | 138 | > 200
Cc1ccc(S(=O)(=O)Nc2ccc3c(c2)C(=O)N(C)C3=O)cc1 | > 200 | > 200 | > 200 | > 200
C[C@H]1O[C@H](O[C@H]2[C@H](O)[C@@H](O)[C@@H](O[C@H]3[C@H](O)[C@@H](O)C(O)O[C@@H]3CO)O[C@@H]2CO)[C@H](O)[C@@H](O)[C@@H]1N[C@H]1C=C(CO)[C@@H](O)[C@H](O)[C@H]1O (stereo not given in full) [ACARBOSE] | – | 167 | 235 | 8.65
